Data from the M2OR odorant receptor database.
Changes are numbered by the printed parent chain.

Key:
Details in all cases: stereoisomer not certain
OR1D5 (Homo sapiens) = biological target: T1, OR1D5 (Homo sapiens) (UniProt P58170)
T1 sequence (whole entry): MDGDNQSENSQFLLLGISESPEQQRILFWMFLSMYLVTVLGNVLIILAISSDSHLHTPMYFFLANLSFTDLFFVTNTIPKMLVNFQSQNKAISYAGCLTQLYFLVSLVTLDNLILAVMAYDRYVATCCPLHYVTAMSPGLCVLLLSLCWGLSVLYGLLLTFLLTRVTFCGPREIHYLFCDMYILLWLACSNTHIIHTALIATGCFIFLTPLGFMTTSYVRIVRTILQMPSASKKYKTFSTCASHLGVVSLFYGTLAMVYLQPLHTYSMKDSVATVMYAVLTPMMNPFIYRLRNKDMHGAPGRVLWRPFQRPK
Procedure, shortened: (§1)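 Each receptor–molecule pair is labelled responsive or non-responsive (inactive) according to whether the original authors judged the measured signal statistically different from baseline. The data were taken from the main text and supplementary material of published papers and checked for typos and inconsistencies. Assay methods differed by source, with transient luciferase assays in mammalian cell lines being common.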

OR1E1 (Homo sapiens) = biological target: T2, OR1E1 (Homo sapiens) (UniProt P30953)
T2 sequence (whole entry): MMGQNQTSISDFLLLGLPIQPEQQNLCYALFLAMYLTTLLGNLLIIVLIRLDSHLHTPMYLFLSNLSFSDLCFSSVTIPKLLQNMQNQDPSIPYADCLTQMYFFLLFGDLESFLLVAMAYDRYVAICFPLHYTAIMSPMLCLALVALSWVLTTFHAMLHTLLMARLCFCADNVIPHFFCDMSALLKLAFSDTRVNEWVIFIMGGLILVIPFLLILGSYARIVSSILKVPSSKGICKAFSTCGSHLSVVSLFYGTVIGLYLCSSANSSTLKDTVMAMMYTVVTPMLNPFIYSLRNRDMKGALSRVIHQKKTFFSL
Procedure, shortened: as §1

OR1E2 (Homo sapiens) = biological target: T3, OR1E2 (Homo sapiens) (UniProt P47887)
T3 sequence (whole entry): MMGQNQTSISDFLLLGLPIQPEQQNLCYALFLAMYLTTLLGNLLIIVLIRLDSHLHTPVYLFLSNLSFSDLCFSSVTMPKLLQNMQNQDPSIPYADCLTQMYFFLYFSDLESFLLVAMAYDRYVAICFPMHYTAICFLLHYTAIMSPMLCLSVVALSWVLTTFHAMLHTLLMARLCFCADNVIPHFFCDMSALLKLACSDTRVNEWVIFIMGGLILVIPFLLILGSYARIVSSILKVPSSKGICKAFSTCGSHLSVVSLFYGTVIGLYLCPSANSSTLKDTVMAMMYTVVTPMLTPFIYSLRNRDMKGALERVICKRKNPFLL
Procedure, shortened: as §1

OR1E2 = test system: T4, OR1E2
T4 sequence (whole entry): T3 sequence (whole entry) with C27R
Procedure, shortened: as §1

OR1F1 (Homo sapiens) = biological target: T5, OR1F1 (Homo sapiens) (UniProt O43749)
T5 sequence (whole entry): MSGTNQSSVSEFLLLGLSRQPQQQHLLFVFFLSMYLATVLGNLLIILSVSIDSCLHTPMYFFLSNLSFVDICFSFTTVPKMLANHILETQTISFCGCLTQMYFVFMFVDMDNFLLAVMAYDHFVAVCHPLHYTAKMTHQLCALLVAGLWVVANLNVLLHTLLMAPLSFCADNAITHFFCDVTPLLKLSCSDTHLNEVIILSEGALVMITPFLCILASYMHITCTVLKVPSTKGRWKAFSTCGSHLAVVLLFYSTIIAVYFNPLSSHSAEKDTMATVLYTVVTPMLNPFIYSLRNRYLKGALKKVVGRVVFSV
Procedure, shortened: as §1

OR1F12P (Homo sapiens) = biological target: T6, OR1F12P (Homo sapiens) (UniProt Q8NHA8)
T6 sequence (whole entry): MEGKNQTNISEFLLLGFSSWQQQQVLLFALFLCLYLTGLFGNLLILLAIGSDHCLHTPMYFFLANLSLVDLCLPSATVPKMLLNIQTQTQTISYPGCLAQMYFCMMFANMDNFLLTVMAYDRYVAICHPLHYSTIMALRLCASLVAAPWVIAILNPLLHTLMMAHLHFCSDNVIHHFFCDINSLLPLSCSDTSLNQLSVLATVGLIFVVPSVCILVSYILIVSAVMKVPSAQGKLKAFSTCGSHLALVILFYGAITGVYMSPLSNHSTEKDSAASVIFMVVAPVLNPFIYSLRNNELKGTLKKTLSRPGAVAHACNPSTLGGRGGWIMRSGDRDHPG
Procedure, shortened: as §1

OR1F1 = test system: T7, OR1F1
T7 sequence (whole entry): T5 sequence (whole entry) with F75S
Procedure, shortened: as §1

OR1G1 (Homo sapiens) = biological target: T8, OR1G1 (Homo sapiens) (UniProt P47890)
T8 sequence (whole entry): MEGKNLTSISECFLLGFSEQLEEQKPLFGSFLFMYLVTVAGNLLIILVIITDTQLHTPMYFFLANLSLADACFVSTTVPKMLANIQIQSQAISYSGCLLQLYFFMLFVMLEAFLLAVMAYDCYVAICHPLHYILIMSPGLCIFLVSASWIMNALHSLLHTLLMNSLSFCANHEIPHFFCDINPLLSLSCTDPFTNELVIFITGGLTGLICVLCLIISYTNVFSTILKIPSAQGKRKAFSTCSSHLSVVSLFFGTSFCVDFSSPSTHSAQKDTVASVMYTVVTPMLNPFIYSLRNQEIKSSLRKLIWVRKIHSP
Procedure, shortened: as §1

OR1I1 (Homo sapiens) = biological target: T9, OR1I1 (Homo sapiens) (UniProt O60431)
T9 sequence (whole entry): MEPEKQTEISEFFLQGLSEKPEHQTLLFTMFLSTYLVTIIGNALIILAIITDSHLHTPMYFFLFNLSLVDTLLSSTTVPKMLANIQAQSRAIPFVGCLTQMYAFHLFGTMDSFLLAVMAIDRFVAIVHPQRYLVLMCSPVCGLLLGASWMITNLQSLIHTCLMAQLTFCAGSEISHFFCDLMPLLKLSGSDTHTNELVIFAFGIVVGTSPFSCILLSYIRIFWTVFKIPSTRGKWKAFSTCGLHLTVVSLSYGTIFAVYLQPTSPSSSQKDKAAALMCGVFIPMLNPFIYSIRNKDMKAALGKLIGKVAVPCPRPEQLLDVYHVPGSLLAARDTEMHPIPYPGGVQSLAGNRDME
Procedure, shortened: as §1

OR1J1 (Homo sapiens) = biological target: T10, OR1J1 (Homo sapiens) (UniProt Q8NGS3)
T10 sequence (whole entry): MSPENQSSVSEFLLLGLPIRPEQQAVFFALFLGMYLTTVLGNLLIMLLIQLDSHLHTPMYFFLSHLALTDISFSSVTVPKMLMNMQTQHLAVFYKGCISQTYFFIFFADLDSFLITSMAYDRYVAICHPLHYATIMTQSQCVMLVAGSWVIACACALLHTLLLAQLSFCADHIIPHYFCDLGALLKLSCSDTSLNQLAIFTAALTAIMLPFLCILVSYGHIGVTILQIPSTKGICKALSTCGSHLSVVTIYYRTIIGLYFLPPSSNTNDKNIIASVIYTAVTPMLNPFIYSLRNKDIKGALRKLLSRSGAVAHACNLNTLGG
Procedure, shortened: as §1

OR1J2 (Homo sapiens) = biological target: T11, OR1J2 (Homo sapiens) (UniProt Q8NGS2)
T11 sequence (whole entry): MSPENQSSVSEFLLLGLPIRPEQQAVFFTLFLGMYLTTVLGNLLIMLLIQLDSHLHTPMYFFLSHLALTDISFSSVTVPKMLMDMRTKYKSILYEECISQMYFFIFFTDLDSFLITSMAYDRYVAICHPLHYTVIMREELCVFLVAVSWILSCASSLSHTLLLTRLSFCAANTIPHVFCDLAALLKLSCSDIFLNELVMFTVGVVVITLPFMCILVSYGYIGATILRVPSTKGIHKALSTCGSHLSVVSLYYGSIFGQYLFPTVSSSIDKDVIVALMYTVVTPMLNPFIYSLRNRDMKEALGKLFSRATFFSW
Procedure, shortened: as §1

OR1J4 (Homo sapiens) = biological target: T12, OR1J4 (Homo sapiens) (UniProt Q8NGS1)
T12 sequence (whole entry): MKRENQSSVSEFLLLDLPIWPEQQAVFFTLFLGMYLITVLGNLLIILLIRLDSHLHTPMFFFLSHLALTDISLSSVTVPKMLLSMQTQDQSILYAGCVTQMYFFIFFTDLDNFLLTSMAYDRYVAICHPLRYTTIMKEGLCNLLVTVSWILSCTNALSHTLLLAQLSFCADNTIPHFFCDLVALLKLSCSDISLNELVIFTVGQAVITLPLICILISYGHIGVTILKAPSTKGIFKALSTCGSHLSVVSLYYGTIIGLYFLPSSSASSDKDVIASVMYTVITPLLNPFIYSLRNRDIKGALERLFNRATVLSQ
Procedure, shortened: as §1

OR1K1 (Homo sapiens) = biological target: T13, OR1K1 (Homo sapiens) (UniProt Q8NGR3)
T13 sequence (whole entry): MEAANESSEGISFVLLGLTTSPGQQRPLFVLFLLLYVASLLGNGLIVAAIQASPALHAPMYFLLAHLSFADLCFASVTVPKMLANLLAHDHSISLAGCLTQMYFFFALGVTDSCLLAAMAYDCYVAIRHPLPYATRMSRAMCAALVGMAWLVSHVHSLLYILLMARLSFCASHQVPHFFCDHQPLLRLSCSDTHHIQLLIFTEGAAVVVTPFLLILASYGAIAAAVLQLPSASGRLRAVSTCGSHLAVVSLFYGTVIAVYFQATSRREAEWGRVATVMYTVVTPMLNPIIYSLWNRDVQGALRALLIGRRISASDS
Procedure, shortened: as §1

OR1L1 = test system: T14, OR1L1
T14 sequence (whole entry): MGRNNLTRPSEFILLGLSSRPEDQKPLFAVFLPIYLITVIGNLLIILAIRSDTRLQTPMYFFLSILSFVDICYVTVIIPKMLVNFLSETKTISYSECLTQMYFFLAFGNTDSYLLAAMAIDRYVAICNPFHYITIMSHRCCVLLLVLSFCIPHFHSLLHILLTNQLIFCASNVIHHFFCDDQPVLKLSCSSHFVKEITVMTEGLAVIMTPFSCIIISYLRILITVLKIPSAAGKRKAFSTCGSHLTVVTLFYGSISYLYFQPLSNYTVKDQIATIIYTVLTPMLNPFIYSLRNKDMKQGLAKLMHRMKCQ
Procedure, shortened: as §1

OR1D4 (Homo sapiens) = biological target: T15, OR1D4 (Homo sapiens) (UniProt P47884)
T15 sequence (whole entry): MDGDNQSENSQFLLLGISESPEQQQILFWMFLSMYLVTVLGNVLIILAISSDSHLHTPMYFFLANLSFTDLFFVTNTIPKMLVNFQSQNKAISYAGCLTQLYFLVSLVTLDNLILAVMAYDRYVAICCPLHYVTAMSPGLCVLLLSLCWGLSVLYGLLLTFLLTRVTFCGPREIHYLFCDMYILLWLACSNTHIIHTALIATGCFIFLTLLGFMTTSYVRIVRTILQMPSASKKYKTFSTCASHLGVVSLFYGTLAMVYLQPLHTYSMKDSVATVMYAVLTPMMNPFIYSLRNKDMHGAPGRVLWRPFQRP
Procedure, shortened: as §1

OR1L1 (Homo sapiens) = biological target: T16, OR1L1 (Homo sapiens) (UniProt Q8NH94)
T16 sequence (whole entry): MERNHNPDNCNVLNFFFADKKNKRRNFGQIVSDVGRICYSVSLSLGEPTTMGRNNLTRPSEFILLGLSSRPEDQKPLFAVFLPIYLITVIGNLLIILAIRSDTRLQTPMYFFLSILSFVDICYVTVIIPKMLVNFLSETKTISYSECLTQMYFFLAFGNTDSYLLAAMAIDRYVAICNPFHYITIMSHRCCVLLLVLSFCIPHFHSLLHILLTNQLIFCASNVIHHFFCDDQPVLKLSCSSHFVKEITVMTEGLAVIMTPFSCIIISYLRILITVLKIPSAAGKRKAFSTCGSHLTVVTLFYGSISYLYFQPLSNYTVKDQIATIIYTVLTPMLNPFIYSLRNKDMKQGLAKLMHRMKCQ
Procedure, shortened: as §1

Measured: odorant receptor agonist call

CC1=C(O)C(=O)OC1C (stereo not given)
not listed: OR1D4 (Homo sapiens) | OR1L1 (Homo sapiens)
inactive: all other assays above

CCCCCCC(=O)OCC
inactive: OR1G1 (Homo sapiens)

C=C(C)C1CC=C(C)CC1 (stereo not given)
active: OR1G1 (Homo sapiens)

CCOC(=O)CC1(C)OCCO1
inactive: OR1G1 (Homo sapiens)

CCCCC(S)C(C)CO (stereo not given)
active: OR1J4 (Homo sapiens)
not listed: OR1E2 | OR1F1 | OR1L1
inactive: all other assays above
